# Bioassay records from PubChem.
# Lmaj promast: reduces viability of Leishmania major promastigotes. 200,000 compounds, 9% hits. resazurin fluorescence viability. inhibition, % at 10 µM; in the data active = inhibition above about 50%;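 note: promastigotes grown with compound for 44 hours at 28 °C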
# CSC inhib: cancer stem cell inhibition; 300,000 compounds, 1.1% hits; cancer stem cell-like cells viability, luminescence; inhibition, % at 7.5 µM; in the data active = inhibition above about 75%; tested in HMLE shEcad cells
# SKKanGAS inh: blocks kanamycin growth of S. pyogenes SKKanGAS strain. BacTiter-Glo, 6 h. inhibition, % at 7.5 µM. 300,000 compounds, 1.3% hits. AID 1662;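 active = mean replicate score, as percent of positive control median, at least 50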;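 note: strain carries kanamycin resistance gene driven by streptokinase promoter and grows in 40 µg/ml kanamycin; loss of luminescence reflects streptokinase promoter inhibition or plain growth inhibition; 0% = median of DMSO wells and 100% = positive control at its reference dose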
# Beta cell apopt: beta cell apoptosis inhibition; INS-1E cytokine-induced death, ATP luminescence, 48 h; percent of positive-control rescue, neutral wells zero; protection from apoptosis, % (test concentration not listed); 300,000 compounds, 0.8% hits;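 active = Every replicate reaches about 75%, or at least half do and their mean reaches it too, limit read from the data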;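 note: 0% = cytokine-treated negative control wells and 100% = positive control rescue; higher means more ATP so stronger rescue from cytokine killing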
# Mdm2-MdmX inh: human Mdm2/MdmX binding inhibition; O15151+Q00987; SaOS-2 split-luciferase Mdm2/MdmX complementation, luminescence; inhibition, % at 8 µM; 330,000 compounds, 3% hits; AID 485346;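 active = inhibition of at least 50% at 8 µM in the primary screen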
# Target sequence (O15151 whole entry, looked up): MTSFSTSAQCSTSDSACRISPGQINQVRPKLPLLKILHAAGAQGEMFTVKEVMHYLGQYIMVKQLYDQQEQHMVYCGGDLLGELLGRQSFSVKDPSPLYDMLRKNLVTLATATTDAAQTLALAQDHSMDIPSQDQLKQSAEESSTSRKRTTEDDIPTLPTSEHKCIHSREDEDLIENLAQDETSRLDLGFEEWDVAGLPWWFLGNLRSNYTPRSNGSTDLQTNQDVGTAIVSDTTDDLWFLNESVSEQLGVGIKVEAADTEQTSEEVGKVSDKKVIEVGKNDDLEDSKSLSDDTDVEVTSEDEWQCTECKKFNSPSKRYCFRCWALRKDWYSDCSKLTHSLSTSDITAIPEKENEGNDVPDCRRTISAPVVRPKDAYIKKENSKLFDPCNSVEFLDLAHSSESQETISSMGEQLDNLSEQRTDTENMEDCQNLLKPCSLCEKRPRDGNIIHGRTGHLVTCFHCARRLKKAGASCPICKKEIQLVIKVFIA
# Target sequence (Q00987 whole entry, looked up): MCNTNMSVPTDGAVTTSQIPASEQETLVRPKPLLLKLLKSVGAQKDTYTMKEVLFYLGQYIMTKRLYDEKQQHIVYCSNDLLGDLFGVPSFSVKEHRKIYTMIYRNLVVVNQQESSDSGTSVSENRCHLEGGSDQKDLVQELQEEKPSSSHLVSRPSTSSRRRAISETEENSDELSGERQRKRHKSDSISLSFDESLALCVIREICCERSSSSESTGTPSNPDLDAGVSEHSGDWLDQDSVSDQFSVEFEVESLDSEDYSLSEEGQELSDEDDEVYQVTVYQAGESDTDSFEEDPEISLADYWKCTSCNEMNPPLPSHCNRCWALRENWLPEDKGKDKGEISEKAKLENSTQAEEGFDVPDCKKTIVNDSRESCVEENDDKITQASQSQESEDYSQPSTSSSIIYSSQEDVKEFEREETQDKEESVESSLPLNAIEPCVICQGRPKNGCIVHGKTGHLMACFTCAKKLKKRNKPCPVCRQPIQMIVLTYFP
# T cruzi repl: blocks replication of Trypanosoma cruzi. T. cruzi beta-gal in NIH3T3, luminescence, 90 h. inhibition, % (concentration not given with the values). 300,000 compounds, 1.4% hits. AID 1885;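 active = mean inhibition across valid replicates above about 55%, limit read from the data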;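 note: signal also drops with host cell toxicity which is not excluded here; 0% = plate median of DMSO wells and 100% = zero luminescence signal; higher percent means less beta-gal luminescence so fewer parasites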
#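 System: mouse NIH/3T3 fibroblasts infected with β-gal-expressing T. cruzi Tulahuen C4 / Input: NIH/3T3 cells, 5,000 per well / Buffer or medium: Low-serum DMEM with 2% FBS / Probe or stimulus: 5000 reporter trypomastigotes per well / Schedule: ≥90 h infection period, 3 h prior cell attachment / Measured by: GalScreen luminescence, 60 min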
# * hit, by the source's call; . = no result shown. Compounds with a hit are over-represented: about 9.4% of the library has one in this group of screens.
SMILES,Lmaj promast,CSC inhib,SKKanGAS inh,Beta cell apopt,Mdm2-MdmX inh,T cruzi repl
Cc1ccccc1OCC(O)CN1C(=O)c2ccccc2C1=O (stereo not given),.,0,-1,3,0,-21
Cn1c(N=Nc2ccc(N3CCOCC3)cc2)[n+](C)c2ccccc21,100*,.,5,.,.,36
CCN1C(=O)/C(=C/c2nc3ccccc3c(=O)[nH]2)c2ccccc21,99*,1,.,-4,.,.
Cc1cc(NC(=O)Cn2nc(C(=O)O)c3ccccc3c2=O)c([N+](=O)[O-])cc1C,.,2,0,-3,-12,-5
COc1ccc(/C=N/NC(=O)c2ccc(N(C)S(=O)(=O)c3ccccc3)cc2)cc1OC,67*,.,16,.,22,-2
S=C(NCCc1ccccc1)N/N=C/c1ccc(Cl)cc1,.,22,65*,1,5,0
O=C1CN(C(=O)Cn2ncc(Cl)c(Cl)c2=O)c2ccccc2N1,74*,.,3,.,.,75*
COc1ccc(-c2n[nH]c(=S)n2-c2ccc3c(c2)OCCO3)cc1OC,88*,-10,5,3,1,-17
CCN(CC)S(=O)(=O)c1ccc(N2CCOCC2)c(NS(=O)(=O)c2cc(C(C)(C)C)ccc2C)c1,93*,9,4,.,21,29
Cc1ccc(/C(N)=N/OC(=O)c2ccc(Cl)cc2Cl)cc1,85*,-6,8,-5,31,0
COCCn1c(SCC(=O)/C=C2\N(C)c3ccccc3C2(C)C)nnc1-c1ccncc1,8,7,-5,80*,-1,19
CC1=C(C(N)=O)C(c2cccnc2)n2nc(-c3cccc(C)c3)nc2N1 (stereo not given),85*,0,-15,-2,28,66*
CC1CC(C)CN(S(=O)(=O)c2ccc3c(c2)CCN3C(=O)C2CC2)C1 (stereo not given),.,11,-1,1,21,1
CCCCn1c(O)c(N=NC(=O)c2ccccc2NS(=O)(=O)c2cccs2)c2ccccc21,8,-20,71*,3,29,-3
Oc1nc(Nc2cccc(Cl)c2)sc1/C=C1\C=Nc2ccccc21,-3,109*,113*,-3,0,-5
CC(C)(C)N1C(=O)[C@H]2[C@@H](c3ccc(Br)cc3)N3C(=O)N(c4cccc(F)c4)C(=O)[C@@]3(Cc3ccccc3)[C@H]2C1=O,.,-2,2,8,31,-6
Cc1ccc(C)c(OCC(=O)Nc2ccc3c(c2)OCO3)c1,82*,3,9,8,-2,27
Nc1n[nH]c(CO)n1,.,1,1,-8,.,0
O=C(COC(=O)c1c(F)cccc1F)Nc1ccc(N2CCCCC2)cc1,.,-19,.,-5,15,.
Cc1ccc(NC(=O)c2ccccc2-c2ccc(C(F)(F)F)cc2)cc1S(=O)(=O)N1CCOCC1,93*,-2,3,5,28,31
CCOc1ccc2c(c1)OC(c1ccc(OC)cc1)(C(F)(F)F)NC2=O (stereo not given),100*,55,3,5,47,35
CCN(CC)S(=O)(=O)c1cccc(NC(=O)c2cccc(S(=O)(=O)N3CCCC3)c2)c1,.,.,.,1,9,.
CC(C)CN(C(=O)COC(=O)CCC(=O)c1ccc(Cl)cc1)c1c(N)n(Cc2ccccc2)c(=O)[nH]c1=O,.,-13,-5,-3,-12,8
N#Cc1cn(CC(=O)NCCc2c[nH]c3ccccc23)c2ccccc12,88*,-8,4,-1,19,-6
O=C(COC(=O)CN1C(=O)NC2(CCCCC2)C1=O)Nc1cc(F)ccc1F,.,-8,.,-6,5,.
CC(C)CC(c1nnnn1CC1CCCO1)N1CCN(c2nc3ccccc3s2)CC1 (stereo not given),91*,.,4,.,.,12
O=S(=O)(Nc1cccc(-n2cnnn2)c1)c1cc(Br)ccc1Br,.,-7,-1,11,17,-25
Cc1ccccc1OCCC(=O)OCC(=O)Nc1ccc2[nH]c(=O)[nH]c2c1,.,2,-5,-7,5,-13
COc1cc2c(cc1OC)C(COc1cc(C)cc(C)c1)N(C(C)=O)CC2 (stereo not given),.,-9,-5,-4,4,11
